Test results reported in ChEMBL document CHEMBL1141286, “Benzochromenones from the marine crinoid Comantheria rotula inhibit hypoxia-inducible factor-1 (HIF-1) in cell-based reporter assays and differentially suppress the growth of certain tumor cell lines” (J Nat Prod, 2007).

tested on: HCT-116; assay: Growth inhibition of human HCT116 cells; format: functional; settings: not given

Row | SMILES | GI50 [µM]
1 | CCCc1cc(=O)c2c(O)c3c(OC)cc(O)cc3cc2o1 | 18.6

same assay, conditions: read-out: Log LC50 (the source's name) (converted)

Row | SMILES | CC50 [µM]
2 | CCCc1cc(=O)c2c(O)c3c(OC)cc(O)cc3cc2o1 | 75.9

same assay, conditions: read-out: Log TGI (converted)

Row | SMILES | TGI [µM]
3 | CCCc1cc(=O)c2c(O)c3c(OC)cc(O)cc3cc2o1 | 37.2

tested on: NCI-H522; assay: Growth inhibition of human NCI-H522 cells; format: functional; settings: not given

Row | SMILES | GI50 [µM]
4 | CCCc1cc(=O)c2c(O)c3c(OC)cc(O)cc3cc2o1 | > 100

same assay, conditions: read-out: Log LC50 (the source's name) (converted)

Row | SMILES | CC50 [µM]
5 | CCCc1cc(=O)c2c(O)c3c(OC)cc(O)cc3cc2o1 | 41.7

same assay, conditions: read-out: Log TGI (converted)

Row | SMILES | TGI [µM]
6 | CCCc1cc(=O)c2c(O)c3c(OC)cc(O)cc3cc2o1 | 15.1

tested on: not listed separately; assay: Inhibition of luciferase at 30 uM; settings: not given
How it was run: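 Purified recombinant firefly luciferase (QuantiLum, 46.8 μg mL−1) mixed with compound in passive lysis buffer containing BSA (1 mg mL−1); equal volume of luciferase substrate added, light output read; percentage inhibition relative to DMSO control; concentration-response curves up to 30 μM.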

Row | SMILES | inhibition [%]
7 | CCCc1cc(=O)c2c(O)c3c(OC)cc(O)cc3cc2o1 | 48

tested on: SF-295; assay: Growth inhibition of human SF295 cells; format: functional; settings: not given

Row | SMILES | GI50 [µM] | LC50 [µM]
8 | CCCc1cc(=O)c2c(O)c3c(OC)cc(O)cc3cc2o1 | 24.5 | > 100

same assay, conditions: read-out: Log TGI (converted)

Row | SMILES | TGI [µM]
9 | CCCc1cc(=O)c2c(O)c3c(OC)cc(O)cc3cc2o1 | 77.6

tested on: OVCAR-8; assay: Growth inhibition of human OVACAR8 cells; format: functional; settings: not given

Row | SMILES | GI50 [µM] | LC50 [µM]
10 | CCCc1cc(=O)c2c(O)c3c(OC)cc(O)cc3cc2o1 | 28.8 | > 100

same assay, conditions: read-out: Log TGI (converted)

Row | SMILES | TGI [µM]
11 | CCCc1cc(=O)c2c(O)c3c(OC)cc(O)cc3cc2o1 | > 100

tested on: not listed separately; assay: Inhibition of 1,10-phenanthroline-induced HIF1 activation in T47D cells by TK-luciferase assay; format: cell-based; settings: Homo sapiens
How it was run: (§1)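 HIF-1 reporter (pHRE-TK-Luc) assays in transfected PC-3 or T47D cells; HIF-1 induced by hypoxia or by the hypoxia mimetic 1,10-phenanthroline (10 μM); compounds at half-log concentrations; luciferase activity measured; IC50 from experiments in triplicate.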

Row | SMILES | IC50 [µM]
12 | CCCc1cc(=O)c2c(O)c3c(OC)cc(O)cc3cc2o1 | 0.6

tested on: RXF 393; assay: Growth inhibition of human RXF393 cells; format: functional; settings: not given

Row | SMILES | GI50 [µM] | LC50 [µM]
13 | CCCc1cc(=O)c2c(O)c3c(OC)cc(O)cc3cc2o1 | 18.2 | > 100

same assay, conditions: read-out: Log TGI (converted)

Row | SMILES | TGI [µM]
14 | CCCc1cc(=O)c2c(O)c3c(OC)cc(O)cc3cc2o1 | 47.9

tested on: OVCAR-5; assay: Growth inhibition of human OVACAR5 cells; format: functional; settings: not given

Row | SMILES | GI50 [µM] | LC50 [µM]
15 | CCCc1cc(=O)c2c(O)c3c(OC)cc(O)cc3cc2o1 | 25.1 | > 100

same assay, conditions: read-out: Log TGI (converted)

Row | SMILES | TGI [µM]
16 | CCCc1cc(=O)c2c(O)c3c(OC)cc(O)cc3cc2o1 | 60.3

tested on: TK-10; assay: Growth inhibition of human TK10 cells; format: functional; settings: not given

Row | SMILES | GI50 [µM] | LC50 [µM]
17 | CCCc1cc(=O)c2c(O)c3c(OC)cc(O)cc3cc2o1 | 30.2 | > 100

same assay, conditions: read-out: Log TGI (converted)

Row | SMILES | TGI [µM]
18 | CCCc1cc(=O)c2c(O)c3c(OC)cc(O)cc3cc2o1 | > 100

tested on: not listed separately; assay: Growth inhibition of human OVACAR3 cells; format: functional; settings: not given

Row | SMILES | GI50 [µM]
19 | CCCc1cc(=O)c2c(O)c3c(OC)cc(O)cc3cc2o1 | 27.5

same assay, conditions: read-out: Log LC50 (the source's name) (converted)

Row | SMILES | CC50 [µM]
20 | CCCc1cc(=O)c2c(O)c3c(OC)cc(O)cc3cc2o1 | > 100

same assay, conditions: read-out: Log TGI (converted)

Row | SMILES | TGI [µM]
21 | CCCc1cc(=O)c2c(O)c3c(OC)cc(O)cc3cc2o1 | > 100

tested on: NCI-H226; assay: Growth inhibition of human NCI-H226 cells; format: functional; settings: not given

Row | SMILES | GI50 [µM]
22 | CCCc1cc(=O)c2c(O)c3c(OC)cc(O)cc3cc2o1 | 17.8

same assay, conditions: read-out: Log LC50 (the source's name) (converted)

Row | SMILES | CC50 [µM]
23 | CCCc1cc(=O)c2c(O)c3c(OC)cc(O)cc3cc2o1 | > 100

same assay, conditions: read-out: Log TGI (converted)

Row | SMILES | TGI [µM]
24 | CCCc1cc(=O)c2c(O)c3c(OC)cc(O)cc3cc2o1 | 45.7

tested on: KM12; assay: Growth inhibition of human KM12 cells; format: functional; settings: not given

Row | SMILES | GI50 [µM]
25 | CCCc1cc(=O)c2c(O)c3c(OC)cc(O)cc3cc2o1 | 17.4

same assay, conditions: read-out: Log LC50 (the source's name) (converted)

Row | SMILES | CC50 [µM]
26 | CCCc1cc(=O)c2c(O)c3c(OC)cc(O)cc3cc2o1 | 93.3

same assay, conditions: read-out: Log TGI (converted)

Row | SMILES | TGI [µM]
27 | CCCc1cc(=O)c2c(O)c3c(OC)cc(O)cc3cc2o1 | 39.8

tested on: MDA-MB-231; assay: Growth inhibition of human MDA-MB-231 cells; format: functional; settings: not given

Row | SMILES | GI50 [µM] | LC50 [µM]
28 | CCCc1cc(=O)c2c(O)c3c(OC)cc(O)cc3cc2o1 | 15.5 | > 100

same assay, conditions: read-out: Log TGI (converted)

Row | SMILES | TGI [µM]
29 | CCCc1cc(=O)c2c(O)c3c(OC)cc(O)cc3cc2o1 | 45.7

tested on: HT-29; assay: Growth inhibition of human HT29 cells; format: functional; settings: not given

Row | SMILES | GI50 [µM]
30 | CCCc1cc(=O)c2c(O)c3c(OC)cc(O)cc3cc2o1 | 18.6

same assay, conditions: read-out: Log LC50 (the source's name) (converted)

Row | SMILES | CC50 [µM]
31 | CCCc1cc(=O)c2c(O)c3c(OC)cc(O)cc3cc2o1 | 72.4

same assay, conditions: read-out: Log TGI (converted)

Row | SMILES | TGI [µM]
32 | CCCc1cc(=O)c2c(O)c3c(OC)cc(O)cc3cc2o1 | 37.2

tested on: NCI-H23; assay: Growth inhibition of human NCI-H23 cells; format: functional; settings: not given

Row | SMILES | GI50 [µM]
33 | CCCc1cc(=O)c2c(O)c3c(OC)cc(O)cc3cc2o1 | 22.4

same assay, conditions: read-out: Log LC50 (the source's name) (converted)

Row | SMILES | CC50 [µM]
34 | CCCc1cc(=O)c2c(O)c3c(OC)cc(O)cc3cc2o1 | > 100

same assay, conditions: read-out: Log TGI (converted)

Row | SMILES | TGI [µM]
35 | CCCc1cc(=O)c2c(O)c3c(OC)cc(O)cc3cc2o1 | 49

tested on: RPMI-8226; assay: Growth inhibition of human RPMI8226 cells; format: functional; settings: not given

Row | SMILES | GI50 [µM]
36 | CCCc1cc(=O)c2c(O)c3c(OC)cc(O)cc3cc2o1 | 14.5

same assay, conditions: read-out: Log LC50 (the source's name) (converted)

Row | SMILES | CC50 [µM]
37 | CCCc1cc(=O)c2c(O)c3c(OC)cc(O)cc3cc2o1 | > 100

same assay, conditions: read-out: Log TGI (converted)

Row | SMILES | TGI [µM]
38 | CCCc1cc(=O)c2c(O)c3c(OC)cc(O)cc3cc2o1 | 43.7

tested on: OVCAR-4; assay: Growth inhibition of human OVACAR4 cells; format: functional; settings: not given

Row | SMILES | GI50 [µM] | LC50 [µM]
39 | CCCc1cc(=O)c2c(O)c3c(OC)cc(O)cc3cc2o1 | 26.3 | > 100

same assay, conditions: read-out: Log TGI (converted)

Row | SMILES | TGI [µM]
40 | CCCc1cc(=O)c2c(O)c3c(OC)cc(O)cc3cc2o1 | > 100

tested on: K562; assay: Growth inhibition of human K562 cells; format: functional; settings: not given

Row | SMILES | GI50 [µM]
41 | CCCc1cc(=O)c2c(O)c3c(OC)cc(O)cc3cc2o1 | 18.2

same assay, conditions: read-out: Log LC50 (the source's name) (converted)

Row | SMILES | CC50 [µM]
42 | CCCc1cc(=O)c2c(O)c3c(OC)cc(O)cc3cc2o1 | > 100

same assay, conditions: read-out: Log TGI (converted)

Row | SMILES | TGI [µM]
43 | CCCc1cc(=O)c2c(O)c3c(OC)cc(O)cc3cc2o1 | 56.2

tested on: U-251; assay: Growth inhibition of human U251 cells; format: functional; settings: not given

Row | SMILES | GI50 [µM] | LC50 [µM]
44 | CCCc1cc(=O)c2c(O)c3c(OC)cc(O)cc3cc2o1 | 16.2 | 95.5

same assay, conditions: read-out: Log TGI (converted)

Row | SMILES | TGI [µM]
45 | CCCc1cc(=O)c2c(O)c3c(OC)cc(O)cc3cc2o1 | 38.9

tested on: HOP-62; assay: Growth inhibition of human HOP62 cells; format: functional; settings: not given

Row | SMILES | GI50 [µM]
46 | CCCc1cc(=O)c2c(O)c3c(OC)cc(O)cc3cc2o1 | 22.9

same assay, conditions: read-out: Log LC50 (the source's name) (converted)

Row | SMILES | CC50 [µM]
47 | CCCc1cc(=O)c2c(O)c3c(OC)cc(O)cc3cc2o1 | > 100

same assay, conditions: read-out: Log TGI (converted)

Row | SMILES | TGI [µM]
48 | CCCc1cc(=O)c2c(O)c3c(OC)cc(O)cc3cc2o1 | 56.2

tested on: Malme-3M; assay: Growth inhibition of human MALME-3M cells; format: functional; settings: not given

Row | SMILES | GI50 [µM]
49 | CCCc1cc(=O)c2c(O)c3c(OC)cc(O)cc3cc2o1 | 25.1

same assay, conditions: read-out: Log LC50 (the source's name) (converted)

Row | SMILES | CC50 [µM]
50 | CCCc1cc(=O)c2c(O)c3c(OC)cc(O)cc3cc2o1 | 100

same assay, conditions: read-out: Log TGI (converted)

Row | SMILES | TGI [µM]
51 | CCCc1cc(=O)c2c(O)c3c(OC)cc(O)cc3cc2o1 | 64.6

tested on: DU-145; assay: Growth inhibition of human DU145 cells; format: functional; settings: not given

Row | SMILES | GI50 [µM]
52 | CCCc1cc(=O)c2c(O)c3c(OC)cc(O)cc3cc2o1 | 18.2

same assay, conditions: read-out: Log LC50 (the source's name) (converted)

Row | SMILES | CC50 [µM]
53 | CCCc1cc(=O)c2c(O)c3c(OC)cc(O)cc3cc2o1 | > 100

same assay, conditions: read-out: Log TGI (converted)

Row | SMILES | TGI [µM]
54 | CCCc1cc(=O)c2c(O)c3c(OC)cc(O)cc3cc2o1 | 45.7

tested on: not listed separately; assay: Inhibition of HIF1 activation in PC3 cells by TK-luciferase assay; format: cell-based; settings: Homo sapiens, PC-3; how it was run: as §1

Row | SMILES | IC50 [µM]
55 | CCCc1cc(=O)c2c(O)c3c(OC)cc(O)cc3cc2o1 | 1

tested on: SK-MEL-28; assay: Growth inhibition of human SK-MEL28 cells; format: functional; settings: not given

Row | SMILES | GI50 [µM]
56 | CCCc1cc(=O)c2c(O)c3c(OC)cc(O)cc3cc2o1 | 20

same assay, conditions: read-out: Log LC50 (the source's name) (converted)

Row | SMILES | CC50 [µM]
57 | CCCc1cc(=O)c2c(O)c3c(OC)cc(O)cc3cc2o1 | 87.1

same assay, conditions: read-out: Log TGI (converted)

Row | SMILES | TGI [µM]
58 | CCCc1cc(=O)c2c(O)c3c(OC)cc(O)cc3cc2o1 | 41.7
